Source: ChEMBL document CHEMBL2424628, “Discovery of potent and selective nonsteroidal indazolyl amide glucocorticoid receptor agonists” (Bioorg Med Chem Lett, 2013)

How the values were obtained:
[1] = target: T1, Glucocorticoid receptor (Homo sapiens) (UniProt P04150); assay: Agonist activity at glucocorticoid receptor in human A549 cells assessed as inhibition of PMA-induced AP-1 activation by luciferase reporter gene assay relative to dexamethasone; type: cell-based
T1 sequence (whole entry): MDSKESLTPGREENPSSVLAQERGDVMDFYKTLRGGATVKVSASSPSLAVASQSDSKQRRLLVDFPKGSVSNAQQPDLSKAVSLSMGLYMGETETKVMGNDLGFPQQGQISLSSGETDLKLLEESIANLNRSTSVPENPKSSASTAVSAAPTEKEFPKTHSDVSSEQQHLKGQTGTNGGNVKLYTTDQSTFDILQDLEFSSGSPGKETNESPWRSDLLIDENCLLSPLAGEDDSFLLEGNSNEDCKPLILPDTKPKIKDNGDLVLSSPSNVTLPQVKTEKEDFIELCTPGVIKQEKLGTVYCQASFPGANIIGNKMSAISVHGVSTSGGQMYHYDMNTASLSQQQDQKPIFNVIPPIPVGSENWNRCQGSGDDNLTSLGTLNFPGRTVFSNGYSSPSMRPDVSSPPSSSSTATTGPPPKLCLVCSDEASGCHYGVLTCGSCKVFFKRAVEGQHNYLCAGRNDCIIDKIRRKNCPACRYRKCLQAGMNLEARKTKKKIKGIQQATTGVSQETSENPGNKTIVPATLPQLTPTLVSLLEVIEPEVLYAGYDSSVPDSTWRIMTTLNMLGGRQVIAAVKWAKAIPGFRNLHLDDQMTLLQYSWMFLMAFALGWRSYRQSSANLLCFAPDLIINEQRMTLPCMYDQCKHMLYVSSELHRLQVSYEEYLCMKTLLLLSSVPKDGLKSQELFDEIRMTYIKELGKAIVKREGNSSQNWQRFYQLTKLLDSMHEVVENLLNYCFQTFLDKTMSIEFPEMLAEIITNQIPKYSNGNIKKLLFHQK
Procedure, shortened: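 A549 lung epithelial cells stably carrying a luciferase reporter with 5 copies of the AP-1 response element; AP-1 induced with PMA (15 ng/ml). Compound inhibition of induction read as decreased luciferase. […] Means of two or more experiments in triplicate.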

Glucocorticoid receptor [2] = target: T2, Glucocorticoid receptor (Homo sapiens, UniProt P04150); assay: Agonist activity at glucocorticoid receptor in human A549 cells assessed as inhibition of PMA-induced AP-1 activation by luciferase reporter gene assay; type: cell-based
T2 sequence (P04150 whole entry): T1 sequence (whole entry)

[3] = target: T1, Glucocorticoid receptor (Homo sapiens); assay: Transactivation of glucocorticoid receptor ligand binding domain (unknown origin) transfected in human HeLa cells assessed as activation of NP-1 by GAL4 luciferase reporter gene assay relative to dexamethasone; type: cell-based
Procedure, shortened: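 HeLa line (NP-1) stably transfected with a GR ligand binding domain chimera in a GAL4 luciferase reporter system, run in agonist mode. Direct GR-LBD activation read as increased luciferase activity. Means of two or more experiments in triplicate.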

Glucocorticoid receptor [4] = target: T2, Glucocorticoid receptor; assay: Binding affinity to glucocorticoid receptor (unknown origin) by fluorescence polarization assay
Glucocorticoid receptor [5] = target: T2, Glucocorticoid receptor; assay: Transactivation of glucocorticoid receptor ligand binding domain (unknown origin) transfected in human HeLa cells assessed as activation of NP-1 by GAL4 luciferase reporter gene assay; type: cell-based
Glucocorticoid receptor [6] = target: T2, Glucocorticoid receptor; assay: Agonist activity at glucocorticoid receptor in human A549 cells assessed as inhibition of IL-1beta-induced NF-kappaB dependent E-selectin activation by luciferase reporter gene assay; type: cell-based
[7] = target: T1, Glucocorticoid receptor (Homo sapiens); assay: Agonist activity at glucocorticoid receptor in human A549 cells assessed as inhibition of IL-1beta-induced NF-kappaB dependent E-selectin activation by luciferase reporter gene assay relative to dexamethasone; type: cell-based

Row | Structure (SMILES) | Efficacy [1] [%] | EC50 (Glucocorticoid receptor [2]) [nM] | Efficacy [3] [%] | Ki (Glucocorticoid receptor [4]) [nM] | EC50 (Glucocorticoid receptor [5]) [nM] | EC50 (Glucocorticoid receptor [6]) [nM] | Efficacy [7] [%]
1 | CC(C)(C(=O)Nc1nncs1)[C@@H](c1ccccc1)c1ccc2c(cnn2-c2cccnc2)c1 | 74 | 19 | 57 | 0.9 | 132 | 19 | 77
2 | CC(C)(C(=O)Nc1nncs1)[C@H](c1ccccc1)c1ccc2c(cnn2-c2cccnc2)c1 | 58 | 349 | – | 4 | > 10000 | 185 | 35
3 | CC(C)(C(=O)Nc1nncs1)[C@@H](c1ccccc1)c1ccc2[nH]ncc2c1 | 79 | 24 | 41 | 2.7 | 208 | 15 | 77
4 | CC(C)(C(=O)Nc1nncs1)[C@H](c1ccccc1)c1ccc2[nH]ncc2c1 | 35 | 617 | < 30 | 13 | > 10000 | > 5000 | < 30
5 | CC(C)(C(=O)Nn1ncnn1)C(c1ccccc1)c1ccc2c(cnn2-c2ccc(F)cc2)c1 (racemic) | – | > 10000 | – | 17 | – | – | –
6 | CC(C)(C(=O)Nc1nncs1)C(c1ccccc1)c1ccc2c(cnn2CCCO)c1 (racemic) | 45 | 1020 | – | 17 | – | – | –
7 | CC(C)(C(=O)Nc1nncs1)C(c1ccccc1)c1ccc2c(cnn2Cc2ccccc2)c1 (racemic) | 62 | 1930 | – | – | – | – | –
8 | CC(C)(C(=O)Nc1nncs1)C(c1ccccc1)c1ccc2c(cnn2CCc2ccccc2)c1 (racemic) | < 30 | > 10000 | – | 46 | – | – | –
9 | CC(C)(C(=O)Nc1nncs1)C(c1ccccc1)c1ccc2c(cnn2-c2ccc(Cl)cc2)c1 (racemic) | 96 | 23 | 55 | – | 256 | 10 | 84
10 | CC(C)(C(=O)Nc1nncs1)C(c1ccccc1)c1ccc2c(cnn2-c2ccc(Br)cc2)c1 (racemic) | < 30 | 956 | – | – | – | – | –
11 | CC(C)(C(=O)Nc1nncs1)C(c1ccccc1)c1ccc2c(cnn2-c2ccccn2)c1 (racemic) | 62 | 127 | – | – | – | – | –
12 | CC(C)(C(=O)Nc1nncs1)C(c1ccccc1)c1ccc2c(cnn2-c2ccncc2)c1 (racemic) | 56 | 106 | < 30 | 1.9 | > 10000 | 78 | 56
13 | COc1cccc(-n2ncc3cc(C(c4ccccc4)C(C)(C)C(=O)Nc4nncs4)ccc32)c1 (racemic) | < 30 | 1200 | < 30 | – | > 10000 | – | –
14 | COc1ccc(-n2ncc3cc(C(c4ccccc4)C(C)(C)C(=O)Nc4nncs4)ccc32)cc1 (racemic) | 76 | 56 | < 30 | – | > 10000 | 143 | 62
15 | CC(C)(C(=O)Nc1nncs1)C(c1ccccc1)c1ccc2c(cnn2-c2ccc(O)cc2)c1 (racemic) | 69 | 271 | < 30 | – | > 10000 | > 5000 | < 30
16 | CC(C)Cn1ncc2cc(C(c3ccccc3)C(C)(C)C(=O)Nc3nncs3)ccc21 (racemic) | 76 | 114 | < 30 | – | > 10000 | 1820 | 77
17 | CC(C)CCn1ncc2cc(C(c3ccccc3)C(C)(C)C(=O)Nc3nncs3)ccc21 (racemic) | 96 | 45 | 66 | 5.7 | 132 | 49 | 87
18 | CC(C)(C(=O)Nc1nncs1)C(c1ccccc1)c1ccc2c(cnn2CCO)c1 (racemic) | 32 | 550 | – | – | – | 1050 | 27
19 | CC(C)(C(=O)Nc1nncs1)C(c1ccccc1)c1ccc2c(cnn2-c2ccccc2)c1 (racemic) | 73 | 20 | – | – | – | – | –
20 | CC(C)(C(=O)Nc1nncs1)C(c1ccccc1)c1ccc2c(cnn2C2CCCCCC2)c1 (racemic) | 85 | – | 60 | – | – | – | 86
21 | CC(C)n1ncc2cc(C(c3ccccc3)C(C)(C)C(=O)Nc3nncs3)ccc21 (racemic) | 82 | – | < 30 | – | – | – | 44
22 | CC(C(=O)Nc1nncs1)C(c1ccccc1)c1ccc2c(cnn2-c2ccc(F)cc2)c1 (single isomer, unassigned; diastereomer 1) | 42 | – | – | – | – | – | –
23 | CC(C(=O)Nc1nncs1)[C@@H](c1ccccc1)c1ccc2c(cnn2-c2ccc(F)cc2)c1 (single isomer, unassigned; diastereomer 2) | 103 | – | 76 | – | – | – | –
24 | CC(C(=O)Nc1nncs1)[C@@H](c1ccccc1)c1ccc2c(cnn2-c2ccc(F)cc2)c1 (single isomer, unassigned; diastereomer 3) | 106 | – | 122 | – | – | – | –
25 | CC(C(=O)Nc1nncs1)C(c1ccccc1)c1ccc2c(cnn2-c2ccc(F)cc2)c1 (single isomer, unassigned; diastereomer 4) | 89 | – | 100 | – | – | – | –

The remaining lines, values ahead:

Row | Efficacy [1] [%] | EC50 (Glucocorticoid receptor [2]) [nM] | Efficacy [3] [%] | Ki (Glucocorticoid receptor [4]) [nM] | EC50 (Glucocorticoid receptor [5]) [nM] | EC50 (Glucocorticoid receptor [6]) [nM] | Efficacy [7] [%] | Structure (SMILES)
26 | 36 | 4320 | – | – | – | – | – | CC(C)(Cc1ccc2c(cnn2-c2ccc(F)cc2)c1)C(=O)Nc1nncs1
27 | 56 | 400 | 59 | 7.9 | 435 | 58 | 81 | CC(C)(C(=O)Nc1nccs1)[C@H](c1ccccc1)c1ccc2c(cnn2-c2ccc(F)cc2)c1
28 | 92 | 1.4 | 94 | 6 | 7.6 | 0.5 | 97 | CC(C)(C(=O)Nc1nccs1)[C@@H](c1ccccc1)c1ccc2c(cnn2-c2ccc(F)cc2)c1
29 | 73 | 17 | – | 11 | – | – | – | CC(C)(C(=O)Nn1nccn1)C(c1ccccc1)c1ccc2c(cnn2-c2ccc(F)cc2)c1 (racemic)
30 | 48 | 49 | – | – | – | – | – | Cc1cnc(NC(=O)C(C)(C)C(c2ccccc2)c2ccc3c(cnn3-c3ccc(F)cc3)c2)s1 (racemic)
31 | 56 | 141 | – | – | – | – | – | Cc1nnc(NC(=O)C(C)(C)C(c2ccccc2)c2ccc3c(cnn3-c3ccc(F)cc3)c2)s1 (racemic)
32 | 62 | 87 | – | – | – | – | – | CCC(c1ccc2c(cnn2-c2ccc(F)cc2)c1)C(C)(C)C(=O)Nc1nccs1 (racemic)
33 | 29 | 81 | – | – | – | – | – | CC(C)C(c1ccc2c(cnn2-c2ccc(F)cc2)c1)C(C)(C)C(=O)Nc1nncs1 (racemic)
34 | 37 | 705 | – | – | – | – | – | CC(C)(C(=O)Nc1nncs1)C(Cc1ccccc1)c1ccc2c(cnn2-c2ccc(F)cc2)c1 (racemic)
35 | 47 | 82 | – | – | – | – | – | CC(C)(C(=O)Nc1nccs1)C(c1ccc2c(cnn2-c2ccc(F)cc2)c1)C1CCCC1 (racemic)
36 | 55 | 66 | – | 18 | – | – | – | CC(C)(C(=O)Nc1nccs1)C(c1ccc2c(cnn2-c2ccc(F)cc2)c1)C1CCCCC1 (racemic)
37 | 68 | 73 | – | – | – | – | – | CC(C)(C(=O)Nc1ccsc1)C(c1ccccc1)c1ccc2c(cnn2-c2ccc(F)cc2)c1 (racemic)
38 | 81 | 23 | – | 18 | – | – | – | CC(C)(C(=O)Nc1nncs1)C(c1ccccc1)c1ccc2c(cnn2-c2ccc(F)cc2)c1 (racemic)
39 | 79 | 4.1 | – | 15 | – | – | – | CC(C)(C(=O)Nc1nccs1)C(c1ccccc1)c1ccc2c(cnn2-c2ccc(F)cc2)c1 (racemic)
40 | 60 | – | – | – | – | – | – | CC(C)(C(=O)Nc1nccs1)C(c1ccncc1)c1ccc2c(cnn2-c2ccc(F)cc2)c1 (racemic)
41 | 60 | – | – | – | – | – | – | CC(C)CC(c1ccc2c(cnn2-c2ccc(F)cc2)c1)C(C)(C)C(=O)Nc1nncs1 (racemic)
42 | 74 | – | – | – | – | – | – | Cc1csc(NC(=O)C(C)(C)C(c2ccccc2)c2ccc3c(cnn3-c3ccc(F)cc3)c2)n1 (racemic)
